Source: ChEMBL document CHEMBL1128440 (J Med Chem, 1995)
Where “and” joins values, the source holds several entries; their conditions need not be identical. Equal values may be shown once.

Experiments:
[1] = organism: Rattus norvegicus; experiment: Tissue biodistribution into estrogen-primed immature female rat muscle at 1 hr blocked time interval; assay type: ADME, organism-based; conditions: in vivo
Outline: (§1)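 Immature female Sprague-Dawley rats (25 days old, ≈50 g, five per time point) primed with estradiol, 5 μg sc daily for 2 days in 50% ethanol/sunflower seed oil, used 24 h after the last injection. The 18F-labeled ligand was given iv by tail vein in 10% ethanol/saline. Decapitated at 1 or 3 h; blood and organs weighed and gamma-counted. Reported as %ID/g ± SD, n = 5.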

[2] = organism: Rattus norvegicus; experiment: Tissue biodistribution into estrogen-primed immature female rat muscle at 1 hr low time interval; assay type: ADME, organism-based; conditions: in vivo; outline: as §1
[3] = organism: Rattus norvegicus; experiment: Tissue biodistribution into estrogen-primed immature female rat muscle at 1 hr time interval; assay type: ADME, organism-based; conditions: in vivo; outline: as §1
[4] = organism: Rattus norvegicus; experiment: Tissue biodistribution into estrogen-primed immature female rat kidney at 1 hr blocked time interval; assay type: ADME, organism-based; conditions: in vivo; outline: as §1
[5] = organism: Rattus norvegicus; experiment: Tissue biodistribution into estrogen-primed immature female rat kidney at 1 hr low time interval; assay type: ADME, organism-based; conditions: in vivo; outline: as §1
[6] = organism: Rattus norvegicus; experiment: Tissue biodistribution into estrogen-primed immature female rat kidney at 1 hr time interval; assay type: ADME, organism-based; conditions: in vivo; outline: as §1
[7] = organism: Rattus norvegicus; experiment: Tissue biodistribution into estrogen-primed immature female rat kidney at 3 hr time interval; assay type: ADME, organism-based; conditions: in vivo; outline: as §1
[8] = organism: Rattus norvegicus; experiment: Tissue biodistribution into estrogen-primed immature female rat liver at 1 hr blocked time interval; assay type: ADME, organism-based; conditions: in vivo; outline: as §1
[9] = organism: Rattus norvegicus; experiment: Tissue biodistribution into estrogen-primed immature female rat liver at 1 hr low time interval; assay type: ADME, organism-based; conditions: in vivo; outline: as §1
[10] = organism: Rattus norvegicus; experiment: Tissue biodistribution into estrogen-primed immature female rat liver at 1 hr time interval; assay type: ADME, organism-based; conditions: in vivo; outline: as §1
[11] = organism: Rattus norvegicus; experiment: Tissue biodistribution into estrogen-primed immature female rat liver at 3 hr time interval; assay type: ADME, organism-based; conditions: in vivo; outline: as §1
[12] = organism: Rattus norvegicus; experiment: Tissue biodistribution into estrogen-primed immature female rat lung at 1 hr blocked time interval; assay type: ADME, organism-based; conditions: in vivo; outline: as §1
[13] = organism: Rattus norvegicus; experiment: Tissue biodistribution into estrogen-primed immature female rat lung at 1 hr low time interval; assay type: ADME, organism-based; conditions: in vivo; outline: as §1
[14] = organism: Rattus norvegicus; experiment: Tissue biodistribution into estrogen-primed immature female rat lung at 1 hr time interval; assay type: ADME, organism-based; conditions: in vivo; outline: as §1
[15] = organism: Rattus norvegicus; experiment: Tissue biodistribution into estrogen-primed immature female rat muscle at 3 hr time interval; assay type: ADME, organism-based; conditions: in vivo; outline: as §1
[16] = organism: Rattus norvegicus; experiment: Tissue biodistribution into estrogen-primed immature female rat ovaries at 1 hr blocked time interval; assay type: ADME, organism-based; conditions: in vivo; outline: as §1
[17] = organism: Rattus norvegicus; experiment: Tissue biodistribution into estrogen-primed immature female rat ovaries at 1 hr low time interval; assay type: ADME, organism-based, Female gonad; conditions: in vivo; outline: as §1
[18] = organism: Rattus norvegicus; experiment: Tissue biodistribution into estrogen-primed immature female rat ovaries at 1 hr time interval; assay type: ADME, organism-based, Female gonad; conditions: in vivo; outline: as §1
[19] = organism: Rattus norvegicus; experiment: Tissue biodistribution into estrogen-primed immature female rat ovaries at 3 hr time interval; assay type: ADME, organism-based, Female gonad; conditions: in vivo; outline: as §1
[20] = organism: Rattus norvegicus; experiment: Tissue biodistribution into estrogen-primed immature female rat uterus at 1 hr blocked time interval; assay type: ADME, organism-based; conditions: in vivo; outline: as §1
[21] = organism: Rattus norvegicus; experiment: Tissue biodistribution into estrogen-primed immature female rat uterus at 1 hr low time interval; assay type: ADME, organism-based; conditions: in vivo; outline: as §1
[22] = organism: Rattus norvegicus; experiment: Tissue biodistribution into estrogen-primed immature female rat uterus at 1 hr time interval; assay type: ADME, organism-based; conditions: in vivo; outline: as §1
[23] = organism: Rattus norvegicus; experiment: Tissue biodistribution into estrogen-primed immature female rat uterus at 3 hr time interval; assay type: ADME, organism-based; conditions: in vivo; outline: as §1
[24] = organism: Rattus norvegicus; experiment: Tissue biodistribution into estrogen-primed immature female rat uterus/blood at 1 hr blocked time interval; assay type: ADME, organism-based; conditions: in vivo; outline: as §1
[25] = organism: Rattus norvegicus; experiment: Tissue biodistribution into estrogen-primed immature female rat uterus/blood at 1 hr low time interval; assay type: ADME, organism-based; conditions: in vivo; outline: as §1
[26] = organism: Rattus norvegicus; experiment: Tissue biodistribution into estrogen-primed immature female rat uterus/blood at 1 hr time interval; assay type: ADME, organism-based; conditions: in vivo; outline: as §1
[27] = organism: Rattus norvegicus; experiment: Tissue biodistribution into estrogen-primed immature female rat uterus/blood at 3 hr time interval; assay type: ADME, organism-based; conditions: in vivo; outline: as §1
[28] = organism: Rattus norvegicus; experiment: Tissue biodistribution into estrogen-primed immature female rat fat at 1 hr low time interval; assay type: ADME, organism-based, Adipose tissue; conditions: in vivo; outline: as §1
[29] = organism: Rattus norvegicus; experiment: Tissue biodistribution into estrogen-primed immature female rat fat at 1 hr time interval; assay type: ADME, organism-based, Adipose tissue; conditions: in vivo; outline: as §1
[30] = organism: Rattus norvegicus; experiment: Tissue biodistribution into estrogen-primed immature female rat fat at 3 hr time interval; assay type: ADME, organism-based, Adipose tissue; conditions: in vivo; outline: as §1
[31] = organism: Rattus norvegicus; experiment: Tissue biodistribution into estrogen-primed immature female rat uterus/muscle at 1 hr low time interval; assay type: ADME, organism-based; conditions: in vivo; outline: as §1
[32] = organism: Rattus norvegicus; experiment: Tissue biodistribution into estrogen-primed immature female rat uterus/muscle at 1 hr time interval; assay type: ADME, organism-based; conditions: in vivo
[33] = organism: Rattus norvegicus; experiment: Tissue biodistribution into estrogen-primed immature female rat uterus/muscle at 3 hr time interval; assay type: ADME, organism-based; conditions: in vivo
[34] = organism: Rattus norvegicus; experiment: Tissue biodistribution into estrogen-primed immature female rat blood at 1 hr blocked time interval; assay type: ADME, organism-based; conditions: in vivo; outline: as §1
[35] = organism: Rattus norvegicus; experiment: Tissue biodistribution into estrogen-primed immature female rat blood at 1 hr low time interval; assay type: ADME, organism-based; conditions: in vivo; outline: as §1
[36] = organism: Rattus norvegicus; experiment: Tissue biodistribution into estrogen-primed immature female rat blood at 1 hr time interval; assay type: ADME, organism-based; conditions: in vivo; outline: as §1
[37] = organism: Rattus norvegicus; experiment: Tissue biodistribution into estrogen-primed immature female rat blood at 3 hr time interval; assay type: ADME, organism-based; conditions: in vivo; outline: as §1
[38] = organism: Rattus norvegicus; experiment: Tissue biodistribution into estrogen-primed immature female rat bone at 1 hr blocked time interval; assay type: ADME, organism-based, Bone element; conditions: in vivo; outline: as §1
[39] = organism: Rattus norvegicus; experiment: Tissue biodistribution into estrogen-primed immature female rat bone at 1 hr time interval; assay type: ADME, organism-based, Bone element; conditions: in vivo; outline: as §1
[40] = organism: Rattus norvegicus; experiment: Tissue biodistribution into estrogen-primed immature female rat bone at 3 hr time interval; assay type: ADME, organism-based, Bone element; conditions: in vivo; outline: as §1
[41] = organism: Rattus norvegicus; experiment: Tissue biodistribution into estrogen-primed immature female rat brain at 1 hr blocked time interval; assay type: ADME, organism-based; conditions: in vivo; outline: as §1
[42] = organism: Rattus norvegicus; experiment: Tissue biodistribution into estrogen-primed immature female rat brain at 1 hr low time interval; assay type: ADME, organism-based; conditions: in vivo; outline: as §1
[43] = organism: Rattus norvegicus; experiment: Tissue biodistribution into estrogen-primed immature female rat brain at 1 hr time interval; assay type: ADME, organism-based; conditions: in vivo; outline: as §1
[44] = organism: Rattus norvegicus; experiment: Tissue biodistribution into estrogen-primed immature female rat brain at 3 hr time interval; assay type: ADME, organism-based; conditions: in vivo; outline: as §1
[45] = organism: Rattus norvegicus; experiment: Tissue biodistribution into estrogen-primed immature female rat fat at 1 hr blocked time interval; assay type: ADME, organism-based, Adipose tissue; conditions: in vivo; outline: as §1
[46] = Partition coefficient (logP); assay type: physicochemical; conditions: octanol/water
Outline: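 log P(o/w) (octanol/water) estimated by a reversed-phase HPLC method.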

[47] = target: T1, Progesterone receptor (Homo sapiens) (UniProt P06401); experiment: Nonspecific binding affinity against progesterone receptor was estimated relative to compound R5020
T1 sequence (whole entry): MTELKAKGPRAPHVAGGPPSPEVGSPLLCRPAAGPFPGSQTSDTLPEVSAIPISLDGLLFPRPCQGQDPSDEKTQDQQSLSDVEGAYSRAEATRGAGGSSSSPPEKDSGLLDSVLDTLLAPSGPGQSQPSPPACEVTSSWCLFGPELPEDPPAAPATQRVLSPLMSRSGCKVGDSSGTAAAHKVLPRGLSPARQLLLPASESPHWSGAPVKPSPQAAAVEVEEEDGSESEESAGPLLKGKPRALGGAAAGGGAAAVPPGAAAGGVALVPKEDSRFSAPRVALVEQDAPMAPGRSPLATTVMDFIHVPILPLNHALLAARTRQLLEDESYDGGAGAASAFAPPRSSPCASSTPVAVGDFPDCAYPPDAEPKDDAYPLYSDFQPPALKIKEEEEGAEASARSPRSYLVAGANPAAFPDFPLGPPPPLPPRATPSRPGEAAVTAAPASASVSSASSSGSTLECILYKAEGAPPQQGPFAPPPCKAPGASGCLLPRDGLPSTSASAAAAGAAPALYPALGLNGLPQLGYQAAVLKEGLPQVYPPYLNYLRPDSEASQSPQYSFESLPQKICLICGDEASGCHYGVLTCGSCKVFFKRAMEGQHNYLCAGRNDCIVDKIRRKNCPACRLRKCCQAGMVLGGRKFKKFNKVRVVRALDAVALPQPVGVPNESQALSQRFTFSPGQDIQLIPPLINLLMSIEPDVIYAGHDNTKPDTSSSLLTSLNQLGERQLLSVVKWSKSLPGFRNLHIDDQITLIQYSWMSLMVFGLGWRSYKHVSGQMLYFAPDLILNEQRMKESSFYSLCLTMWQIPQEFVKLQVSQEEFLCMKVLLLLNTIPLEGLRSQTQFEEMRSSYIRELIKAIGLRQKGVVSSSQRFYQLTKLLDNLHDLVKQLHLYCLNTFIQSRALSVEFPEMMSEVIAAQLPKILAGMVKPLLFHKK

[48] = organism: Rattus norvegicus; experiment: Tissue biodistribution into estrogen-primed immature female rat lung at 3 hr time interval; assay type: ADME, organism-based; conditions: in vivo; outline: as §1
[49] = organism: Rattus norvegicus; experiment: Tissue biodistribution into estrogen-primed immature female rat bone at 1 hr low time interval; assay type: ADME, organism-based, Bone element; conditions: in vivo; outline: as §1
[50] = organism: Rattus norvegicus; experiment: Tissue biodistribution into estrogen-primed immature female rat uterus/muscle at 1 hr blocked time interval; assay type: ADME, organism-based; conditions: in vivo; outline: as §1

C[C@]12CCC3C(CCC4=CC(=O)CC[C@@H]43)C1C[C@H]1OC(c3ccco3)O[C@]12C(=O)CF (some centres undefined)
Injected dose/g [1]: 0.71%
Injected dose/g [2]: 0.41%
Injected dose/g [3]: 0.59%
Injected dose/g [4]: 1.72%
Injected dose/g [5]: 1.14%
Injected dose/g [6]: 1.66%
Injected dose/g [7]: 0.73%
Injected dose/g [8]: 2.49%
Injected dose/g [9]: 1.81%
Injected dose/g [10]: 2.4%
Injected dose/g [11]: 1.65%
Injected dose/g [12]: 1.16%
Injected dose/g [13]: 1.51%
Injected dose/g [14]: 2.38%
Injected dose/g [15]: 0.26%
Injected dose/g [16]: 1.65%
Injected dose/g [17]: 2.13%
Injected dose/g [18]: 2.76%
Injected dose/g [19]: 2.62%
Injected dose/g [20]: 1.68%
Injected dose/g [21]: 5.18%
Injected dose/g [22]: 6.8%
Injected dose/g [23]: 7.83%
uterus/blood ratio [24]: 3.68
Injected dose/g [25]: 14.95%
Uterus to blood concentration ratio [26]: 18.18%
uterus/blood ratio [27]: 48
Injected dose/g [28]: 2.15%
Injected dose/g [29]: 2.16%
Injected dose/g [30]: 2.36%
Injected dose/g [31]: 12.85%
Uterus to muscle uptake ratio [32]: 11.63%
ratio [33]: 32.2
Injected dose/g [34]: 0.46%
Injected dose/g [35]: 0.35%
Injected dose/g [36]: 0.38%
Injected dose/g [37]: 0.19%
Injected dose/g [38]: 1.29%
Injected dose/g [39]: 1.11%
Injected dose/g [40]: 1.3%
Injected dose/g [41]: 0.49%
Injected dose/g [42]: 0.4%
Injected dose/g [43]: 0.57%
Injected dose/g [44]: 0.18%
Injected dose/g [45]: 2.4%
logP [46]: 4.11
logP ([46]; read-out: logP): 3.87
NSB [47]: 0.83 and 1.06
Injected dose/g [48]: 0.31%
Injected dose/g [49]: 0.99%
uterus/muscle ratio [50]: 2.34

C[C@]12CCC3C(CCC4=CC(=O)CC[C@@H]43)C1C[C@H]1OC(c3ccco3)O[C@]12C(=O)CO (some centres undefined)
logP [46]: 3.78
logP ([46]; read-out: logP): 4.01
NSB [47]: 0.96 and 0.76
